Experimental findings from ChEMBL document CHEMBL4330158, “Prenylated Flavonoids from the Roots and Rhizomes of Sophora tonkinensis and Their Effects on the Expression of Inflammatory Mediators and Proprotein Convertase Subtilisin/Kexin Type 9” (J Nat Prod, 2019) are described below.

Calls of active or inactive are those of the source. No cut-off for these calls is given here.

Data set [1] relates to RAW264.7. Nature of the data set: Anti-inflammatory activity in mouse RAW264.7 cells assessed as inhibition of LPS-induced IL-1beta mRNA level at 2 to 10 uM after 6 hrs by qRT-PCR assay. Format: functional, cell-based. An outline of the steps: (§1)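 RAW264.7 macrophages were grown in RPMI 1640 with 10% FBS at 37 °C and 5% CO2, then stimulated with LPS for 6 h. Total RNA was extracted with Trizol, and 1 μg was reverse-transcribed with oligo-dT at 42 °C for 1 h. SYBR Green qPCR ran 40 cycles of 95 °C 10 s and 55 °C 30 s. Levels were normalized to GAPDH by 2−ΔΔCT and given as mean ± SEM.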

For data set [2], the system named is RAW264.7. Kind of data set: Anti-inflammatory activity in mouse RAW264.7 cells assessed as inhibition of LPS-induced NO production by Griess assay. Format: functional, cell-based. An outline of the steps: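 Murine RAW264.7 macrophages were kept in RPMI 1640 with 10% FBS and penicillin/streptomycin at 37 °C and 5% CO2. NO production was taken as the nitrite concentration in the culture medium, measured by the Griess reaction.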

For data set [3], the system named is RAW264.7. Nature of the data set: Anti-inflammatory activity in mouse RAW264.7 cells assessed as inhibition of LPS-induced CSF2 mRNA level at 2 to 10 uM after 6 hrs by qRT-PCR assay. Format: functional, cell-based. The method in brief: as §1
Data set [4] deals with RAW264.7. Nature of the data set: Cytotoxicity against mouse RAW264.7 cells assessed as reduction in cell viability at 20 uM by MTT assay. Format: cell-based. The following applies: raw264.7, 20 µM. An outline of the steps:
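Viability was read by MTT assay in triplicate, with cells cultured at 37 °C in humidified 5% CO2.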

The subject of data set [5] is RAW264.7. Kind of data set: Anti-inflammatory activity in mouse RAW264.7 cells assessed as inhibition of LPS-induced TNF mRNA level at 2 to 10 uM after 6 hrs by qRT-PCR assay. Format: functional, cell-based. An outline of the steps:
as §1

Data set [6] has as its system HepG2 (Homo sapiens). Nature of the data set: Inhibition of PCSK9 mRNA level in human HepG2 cells at 20 uM by qRT-PCR assay relative to control.
The subject of data set [7] is HepG2 (Homo sapiens). Kind of data set: Inhibition of PCSK9 protein synthesis in human HepG2 cells by immunoblot analysis.
Data set [8] concerns HepG2 (Homo sapiens). Nature of the data set: Induction of ACC phosphorylation in human HepG2 cells at 4 to 20 uM by Western blot analysis.
Data set [9] relates to RAW264.7. Nature of the data set: Anti-inflammatory activity in mouse RAW264.7 cells assessed as inhibition of LPS-induced TNF mRNA level at 2 to 50 uM after 6 hrs by qRT-PCR assay. The class given is functional, cell-based. The method in brief:
as §1

In data set [10] the test system is RAW264.7. Kind of data set: Anti-inflammatory activity in mouse RAW264.7 cells assessed as inhibition of LPS-induced IL-1beta mRNA level at 2 to 50 uM after 6 hrs by qRT-PCR assay. Format: functional, cell-based. An outline of the steps:
as §1

For data set [11], the system named is RAW264.7. Kind of data set: Anti-inflammatory activity in mouse RAW264.7 cells assessed as inhibition of LPS-induced CSF2 mRNA level at 2 to 50 uM after 6 hrs by qRT-PCR assay. The class given is functional, cell-based. The method in brief:
as §1

As to `COc1ccc([C@@H](CO)C(=O)c2cc(CC=C(C)C)c(OC)cc2O)cc1`, the inhibition result in data set [1] and in data set [3] was “Active” each time. Also, the half-maximal inhibitory concentration (IC50) in data set [2] is 8.1 µM. Further, the Activity result in data set [4] is recorded as “Non-Toxic”. Also, the inhibition entry in data set [5] was “inactive”.

Consider `CC(C)=CCc1c(O)c(CC=C(C)C)c2c(c1O)C(=O)C[C@@H](c1ccc(O)cc1)O2` [LONCHOCARPOL A], for which, in data set [6], the inhibition at 20 µM amounted to 67.2%. Also, the Activity result in [4] was “Toxic”.

As to `CC(C)=CCc1c(O)ccc2c1OC[C@H]1c3ccc4c(c3O[C@@H]21)OC(C)(C)C=C4` [ERYBREADIN D], testing at 20 µM in data set [6] gave an inhibition of 44%. Moreover, in data set [7], the IC50 was found to be 7.8 µM. Further, in [8], the outcome was Active.

Turning to `COc1ccc(-c2coc3c(CC=C(C)C)c(OC)ccc3c2=O)cc1`, the IC50 in data set [2] is 6.2 µM. Further, the Activity entry in [4] is “Non-Toxic”. The inhibition result in data set [9] and in data set [11] was “Active” in each case. For the same compound, in data set [10], the inhibition entry was “inactive”.

In the case of `COc1ccc2cc3[n+](cc2c1OC)CCc1cc2c(cc1-3)OCO2` [BERBERINE], the inhibition at 20 µM in data set [6] worked out at 67%. In [7], this compound displayed an IC50 of 6.9 µM.
